Assay results reported in ChEMBL document CHEMBL4196130, “3-(2-Carboxyethyl)indole-2-carboxylic Acid Derivatives: Structural Requirements and Properties of Potent Agonists of the Orphan G Protein-Coupled Receptor GPR17” (J Med Chem, 2018).
Values belong to the molecule of their own block, whether it stands above or below them. Activity calls are given as the source filed them. No cut-off for these calls is given here.

What was measured:
[1] = target: P2Y purinoceptor 6 (Homo sapiens) (UniProt Q15077); test: Agonist activity at human P2Y6 receptor transfected in human 1321N1 cells assessed as induction of calcium mobilization after 30 mins in presence of UDP by fluo-4 dye based assay; type: functional, cell-based
P2Y purinoceptor 6 (Homo sapiens), sequence (Q15077 whole entry): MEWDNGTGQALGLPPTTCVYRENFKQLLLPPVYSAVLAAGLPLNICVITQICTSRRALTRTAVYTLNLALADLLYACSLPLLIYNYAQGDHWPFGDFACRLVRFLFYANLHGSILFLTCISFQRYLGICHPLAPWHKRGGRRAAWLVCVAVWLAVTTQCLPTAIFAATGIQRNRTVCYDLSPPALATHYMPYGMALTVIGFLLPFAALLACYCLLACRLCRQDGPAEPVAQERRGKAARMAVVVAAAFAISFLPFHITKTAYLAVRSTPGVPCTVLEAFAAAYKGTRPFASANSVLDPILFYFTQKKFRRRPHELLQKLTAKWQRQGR
Outline: (§1)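 Calcium mobilization was measured in 1321N1 astrocytoma cells stably transfected with human P2Y1, P2Y2, P2Y4 or P2Y6 receptors, read on a Flexstation III microplate reader.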

[2] = target: Uracil nucleotide/cysteinyl leukotriene receptor (Mus musculus, UniProt Q6NS65); test: Agonist activity at mouse GPR17 expressed in HEK293 cells assessed as induction of intracellular calcium mobilization by calcium 5-dye based assay; type: functional, cell-based
Uracil nucleotide/cysteinyl leukotriene receptor (Mus musculus, UniProt Q6NS65), sequence (Q6NS65 whole entry): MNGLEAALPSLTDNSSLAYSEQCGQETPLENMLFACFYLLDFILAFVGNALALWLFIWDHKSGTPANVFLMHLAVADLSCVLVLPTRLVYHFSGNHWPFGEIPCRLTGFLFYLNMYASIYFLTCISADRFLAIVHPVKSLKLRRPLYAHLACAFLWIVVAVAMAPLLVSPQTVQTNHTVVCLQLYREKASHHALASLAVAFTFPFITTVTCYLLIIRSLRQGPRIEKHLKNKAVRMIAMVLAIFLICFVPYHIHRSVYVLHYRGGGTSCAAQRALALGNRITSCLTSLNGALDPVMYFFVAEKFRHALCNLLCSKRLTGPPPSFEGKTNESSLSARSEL
Outline: (§2)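 HEK293 cells expressing rat or mouse GPR17 were seeded at 60,000 cells/well on poly-D-lysine plates and loaded 40 min with Calcium 5 indicator dye. Calcium signals were read on a plate reader. EC50 was obtained by nonlinear regression of concentration-response data. Means ± SEM from 3 independent experiments.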

[3] = target: T1, P2Y purinoceptor 14 (Homo sapiens) (UniProt Q15391); test: Agonist activity at human P2Y14 receptor transfected in CHO cells assessed as induction of beta-arrestin translocation; type: functional, cell-based
T1 sequence (whole entry): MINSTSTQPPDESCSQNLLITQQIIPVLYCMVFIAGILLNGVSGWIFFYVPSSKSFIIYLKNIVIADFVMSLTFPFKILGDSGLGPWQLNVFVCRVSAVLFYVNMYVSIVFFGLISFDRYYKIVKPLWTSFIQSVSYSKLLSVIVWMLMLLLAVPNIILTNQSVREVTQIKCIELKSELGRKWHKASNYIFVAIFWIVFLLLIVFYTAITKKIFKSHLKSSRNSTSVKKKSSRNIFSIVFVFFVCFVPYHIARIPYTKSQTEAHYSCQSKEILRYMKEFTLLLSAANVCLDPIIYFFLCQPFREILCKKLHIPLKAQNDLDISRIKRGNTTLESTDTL
Outline: (§3)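 β-Arrestin translocation assays were run in CHO cells stably transfected with human P2Y12 or P2Y14 receptors.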

[4] = target: T2, Uracil nucleotide/cysteinyl leukotriene receptor (Homo sapiens, UniProt Q13304); test: Agonist activity at human GPR17 expressed in human 1321N1 cells assessed as induction of calcium mobilization after 1 hr by Oregon Green BAPTA-1/AM dye-based fluorescence assay relative to MDL 29,951; type: functional, cell-based
T2 sequence (Q13304 whole entry): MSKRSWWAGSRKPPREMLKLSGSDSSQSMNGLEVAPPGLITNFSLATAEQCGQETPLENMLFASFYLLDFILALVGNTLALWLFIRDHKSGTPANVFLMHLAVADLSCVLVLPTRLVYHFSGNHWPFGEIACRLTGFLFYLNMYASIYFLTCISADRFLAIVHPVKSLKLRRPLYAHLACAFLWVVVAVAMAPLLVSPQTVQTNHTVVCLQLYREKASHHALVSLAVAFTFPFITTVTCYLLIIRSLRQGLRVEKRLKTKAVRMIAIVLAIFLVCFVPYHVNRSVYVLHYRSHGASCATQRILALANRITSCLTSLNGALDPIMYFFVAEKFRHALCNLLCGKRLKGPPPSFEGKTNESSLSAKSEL
Outline: (§4)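 Stably transfected 1321N1 astrocytoma cells were trypsin/EDTA-harvested, held 45 min at 37°C, then loaded 1 h at 25°C in KRH buffer pH 7.4 with 3 µM Oregon Green BAPTA-1/AM and 1% Pluronic F127, washed, and plated at ~16,000 cells/well. Fluorescence was read at 520 nm for 30 s after compound injection. Efficacy was expressed relative to the maximum given by 10 µM MDL 29,951. EC50 came from concentration-response curves, run for compounds exceeding 50% stimulation at 10 µM. At least three independent experiments, each in duplicate.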

[5] = target: T2, Uracil nucleotide/cysteinyl leukotriene receptor; test: Agonist activity at human GPR17 expressed in human 1321N1 cells assessed as induction of calcium mobilization after 1 hr by Oregon Green BAPTA-1/AM dye-based fluorescence assay; type: functional, cell-based; outline: as §4
[6] = target: Uracil nucleotide/cysteinyl leukotriene receptor (Mus musculus) (UniProt Q6NS65); test: Agonist activity at mouse GPR17 expressed in HEK293 cells assessed as induction of intracellular calcium mobilization at 10 uM by calcium 5-dye based assay relative to MDL 29,951; type: functional, cell-based
Uracil nucleotide/cysteinyl leukotriene receptor (Mus musculus), sequence (Q6NS65 whole entry): as the sequence (Q6NS65 whole entry) above

[7] = target: Uracil nucleotide/cysteinyl leukotriene receptor (Rattus norvegicus) (UniProt Q09QM4); test: Agonist activity at rat GPR17 expressed in HEK293 cells assessed as induction of intracellular calcium mobilization at 10 uM by calcium 5-dye based assay relative to MDL 29,951; type: functional, cell-based
Uracil nucleotide/cysteinyl leukotriene receptor (Rattus norvegicus), sequence (Q09QM4 whole entry): as the sequence (Q6NS65 whole entry) above, with N2D, A6T, S15A, A270S counted along it

[8] = Selectivity ratio of EC50 for mouse GPR17 expressed in HEK293 cells to EC50 for human GPR17 expressed in human 1321N1 cells; type: cell-based
[9] = target: P2Y purinoceptor 1 (Homo sapiens) (UniProt P47900); test: Agonist activity at human P2Y1 receptor transfected in human 1321N1 cells assessed as induction of calcium mobilization after 30 mins in presence of ADP by fluo-4 dye based assay; type: functional, cell-based; outline: as §1
P2Y purinoceptor 1 (Homo sapiens), sequence (P47900 whole entry): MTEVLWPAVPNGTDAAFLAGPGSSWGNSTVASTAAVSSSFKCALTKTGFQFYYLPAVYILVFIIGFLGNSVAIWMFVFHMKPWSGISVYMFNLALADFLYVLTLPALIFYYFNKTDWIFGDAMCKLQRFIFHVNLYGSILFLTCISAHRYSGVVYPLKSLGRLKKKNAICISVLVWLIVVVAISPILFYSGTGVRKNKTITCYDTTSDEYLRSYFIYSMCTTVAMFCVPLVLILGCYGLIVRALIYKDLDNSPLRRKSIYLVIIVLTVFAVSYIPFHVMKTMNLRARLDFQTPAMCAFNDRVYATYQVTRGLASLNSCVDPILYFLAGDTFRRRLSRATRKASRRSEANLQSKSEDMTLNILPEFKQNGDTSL

[10] = target: Uracil nucleotide/cysteinyl leukotriene receptor (Rattus norvegicus, UniProt Q09QM4); test: Agonist activity at rat GPR17 expressed in HEK293 cells assessed as induction of intracellular calcium mobilization by calcium 5-dye based assay; type: functional, cell-based; outline: as §2
Uracil nucleotide/cysteinyl leukotriene receptor (Rattus norvegicus, UniProt Q09QM4), sequence (Q09QM4 whole entry): as the sequence (Q6NS65 whole entry) above, with N2D, A6T, S15A, A270S counted along it

[11] = target: P2Y purinoceptor 4 (Homo sapiens) (UniProt P51582); test: Agonist activity at human P2Y4 receptor transfected in human 1321N1 cells assessed as induction of calcium mobilization after 30 mins in presence of UTP by fluo-4 dye based assay; type: functional, cell-based; outline: as §1
P2Y purinoceptor 4 (Homo sapiens), sequence (P51582 whole entry): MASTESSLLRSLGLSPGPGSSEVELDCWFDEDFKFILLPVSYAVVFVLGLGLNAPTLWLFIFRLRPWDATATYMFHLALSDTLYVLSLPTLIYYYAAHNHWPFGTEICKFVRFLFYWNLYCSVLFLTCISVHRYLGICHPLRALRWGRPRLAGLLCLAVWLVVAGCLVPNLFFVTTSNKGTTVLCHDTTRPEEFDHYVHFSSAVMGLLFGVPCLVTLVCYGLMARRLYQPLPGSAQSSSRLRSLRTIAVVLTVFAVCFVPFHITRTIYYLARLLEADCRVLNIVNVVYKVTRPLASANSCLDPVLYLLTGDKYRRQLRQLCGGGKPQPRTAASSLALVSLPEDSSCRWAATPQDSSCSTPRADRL

[12] = Selectivity ratio of EC50 for rat GPR17 expressed in HEK293 cells to EC50 for human GPR17 expressed in human 1321N1 cells; type: cell-based
[13] = target: P2Y purinoceptor 12 (Homo sapiens) (UniProt Q9H244); test: Agonist activity at human P2Y12 receptor transfected in CHO cells assessed as induction of beta-arrestin translocation; type: functional, cell-based; outline: as §3
P2Y purinoceptor 12 (Homo sapiens), sequence (Q9H244 whole entry): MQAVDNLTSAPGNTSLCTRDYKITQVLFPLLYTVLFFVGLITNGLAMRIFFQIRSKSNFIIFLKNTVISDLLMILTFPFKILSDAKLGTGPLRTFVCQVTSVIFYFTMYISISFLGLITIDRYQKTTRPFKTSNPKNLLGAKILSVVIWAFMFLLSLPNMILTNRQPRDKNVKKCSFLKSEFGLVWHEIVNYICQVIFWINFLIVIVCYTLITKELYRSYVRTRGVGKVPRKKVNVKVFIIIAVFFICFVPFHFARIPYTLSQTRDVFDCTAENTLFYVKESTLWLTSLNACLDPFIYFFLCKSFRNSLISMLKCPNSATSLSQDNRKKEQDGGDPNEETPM

Homo sapiens = species: Homo sapiens; test: Selectivity ratio of EC50 for human P2Y2 receptor transfected in human 1321N1 cells to EC50 for human GPR17 expressed in human 1321N1 cells; type: cell-based
P2Y purinoceptor 2 = P2Y purinoceptor 2 (Homo sapiens, UniProt P41231); test: Agonist activity at human P2Y2 receptor transfected in human 1321N1 cells assessed as induction of calcium mobilization after 30 mins in presence of UTP by fluo-4 dye based assay; type: functional, cell-based; outline: as §1
P2Y purinoceptor 2, sequence (P41231 whole entry): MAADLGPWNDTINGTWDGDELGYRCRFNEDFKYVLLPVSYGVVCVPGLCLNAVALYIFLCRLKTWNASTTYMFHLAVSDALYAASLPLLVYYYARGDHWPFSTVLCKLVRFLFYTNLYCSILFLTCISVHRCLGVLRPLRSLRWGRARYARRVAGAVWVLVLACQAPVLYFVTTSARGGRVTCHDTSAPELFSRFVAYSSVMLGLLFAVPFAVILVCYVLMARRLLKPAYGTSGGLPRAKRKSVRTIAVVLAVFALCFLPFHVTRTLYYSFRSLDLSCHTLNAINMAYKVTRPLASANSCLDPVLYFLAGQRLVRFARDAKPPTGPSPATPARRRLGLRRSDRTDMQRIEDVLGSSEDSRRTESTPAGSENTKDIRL

[14] = target: T2, Uracil nucleotide/cysteinyl leukotriene receptor; test: Displacement of [3H]PSB-12150 from human GPR17 expressed in CHO cell membranes after 60 mins by liquid scintillation counting
Outline: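 Membranes from CHO cells stably expressing human GPR17 were incubated 60 min at 25°C with 25 nM [3H]PSB-12150 (17 Ci/mmol), 10 mM MgCl2 and increasing test compound concentrations. Bound radioligand was separated by GF/B filtration and counted by liquid scintillation. Nonspecific binding was defined with 100 µM unlabeled PSB-12150. Ki came from the Cheng-Prusoff equation with KD 1190 nM. Three independent experiments in duplicate.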

[15] = target: T2, Uracil nucleotide/cysteinyl leukotriene receptor; test: Agonist activity at human GPR17 expressed in human 1321N1 cells assessed as induction of calcium mobilization at >=10 uM after 1 hr by Oregon Green BAPTA-1/AM dye-based fluorescence assay relative to control; type: functional, cell-based
[16] = target: T2, Uracil nucleotide/cysteinyl leukotriene receptor; test: Agonist activity at human GPR17 expressed in human 1321N1 cells assessed as induction of calcium mobilization at >30 uM after 1 hr by Oregon Green BAPTA-1/AM dye-based fluorescence assay relative to control; type: functional, cell-based
Glutamate NMDA receptor = test: Displacement of [3H]CCP from NMDA receptor glutamate binding site in rat cortical and hippocampal membranes
[17] = target: T2, Uracil nucleotide/cysteinyl leukotriene receptor; test: Agonist activity at human GPR17 expressed in human 1321N1 cells assessed as induction of calcium mobilization at 30 uM after 1 hr by Oregon Green BAPTA-1/AM dye-based fluorescence assay relative to control; type: functional, cell-based
[18] = target: T2, Uracil nucleotide/cysteinyl leukotriene receptor; test: Agonist activity at human GPR17 expressed in human 1321N1 cells assessed as induction of calcium mobilization at >10 uM after 1 hr by Oregon Green BAPTA-1/AM dye-based fluorescence assay relative to control; type: functional, cell-based

SMILES: CCCCCCOc1cc(Cl)c2c(CCC(=O)O)c(C(=O)O)[nH]c2c1
- Activity [1]: inactive
- EC50 [2]: 3.03 µM
- Activity [3]: inactive
- Emax [4]: 95%
- EC50 [5]: 0.067 µM
- Emax [6]: 59%
- Emax [7]: 77%
- Ratio EC50 [8]: 34 to 48
- Activity [9]: inactive
- EC50 [10]: 2.3 µM
- Activity [11]: inactive
- Ratio EC50 [12]: 34 to 48
- Activity [13]: inactive
- Ratio EC50 (Homo sapiens): > 700
- EC50 (P2Y purinoceptor 2): ≥ 50 µM
- Ki [14]: 13.1 µM

SMILES: CCCCCCOc1ccc2c(CCC(=O)O)c(C(=O)O)[nH]c2c1
- Activity [1]: inactive
- EC50 [2]: 5.51 µM
- Activity [3]: inactive
- Emax [4]: 62%
- EC50 [5]: 0.115 µM
- Emax [6]: 28%
- Emax [7]: 53%
- Ratio EC50 [8]: 34 to 48
- Activity [9]: inactive
- EC50 [10]: 5.31 µM
- Activity [11]: inactive
- Ratio EC50 [12]: 34 to 48
- Activity [13]: inactive
- Activity (P2Y purinoceptor 2): inactive
- Ki [14]: 1.5 µM

SMILES: CCCCCCCCOc1cc(Cl)cc2[nH]c(C(=O)O)c(CCC(=O)O)c12
- Activity [18]: 25%
- EC50 [5]: > 10 µM

More lines, now with the values ahead:

- EC50 [5]: ≥ 10 µM
- Activity [15]: 44%
SMILES: O=C(O)CCc1c(C(=O)O)[nH]c2cccc(F)c12

- Activity [16]: 11%
- IC50 (Glutamate NMDA receptor): 35 µM
- EC50 [5]: > 30 µM
SMILES: O=C(O)CCc1c(C(=O)O)[nH]c2ccc(Cl)cc12

- EC50 [5]: 30 µM
- Activity [17]: 52%
SMILES: O=C(O)CCc1c(C(=O)O)[nH]c2cccc(Cl)c12

- Activity [16]: 5%
- IC50 (Glutamate NMDA receptor): > 1000 µM
- EC50 [5]: > 30 µM
SMILES: O=C(O)CCc1c(C(=O)O)[nH]c2c(Cl)cccc12
